# Assay outcomes from PubChem BioAssay.
# Rows were chosen to be rich in hits. Some 3.8% of all compounds tested hit in one or more screens of this group.
# KCNQ1 inh: blocks the human KCNQ1 potassium channel; B-score at 10 µM; CHO-K1 KCNQ1, FluxOR thallium flux fluorescence; hits give high values; P51787; 1.3% of 310,000 active; AID 2642;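 active = compounds whose thallium flux B-score, printed positive for inhibition, exceeds three library SD while starting fluorescence stays within three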;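 note: channel opened by potassium depolarization with thallium stimulus after 20 min compound exposure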
# KCNK9 inh: human KCNK9 channel inhibition | Q9NPC2 | HEK293 KCNK9, FluxOR thallium flux fluorescence; hits give low values | 1.2% of 310,000 active | B-score at 10 µM;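 active = ratio B-score over 3 SD below the library mean, with starting fluorescence within 5 SD of its mean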;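 note: negative B-score means less thallium flux so channel inhibition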
# KCNQ1 pot: human KCNQ1 channel potentiation or activation | B-score at 10 µM | AID 2648 | CHO-K1 KCNQ1, thallium flux FluxOR fluorescence; hits give high values | 0.35% of 310,000 active | P51787;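 active = fluorescence ratio B-score, a plate-corrected score, at least three library SD, with initial intensity B-score within 5 SD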
#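 System: Stable KCNQ1 CHO-K1 line | Incubation: 90 min dye loading and 20 min compound exposure, both at room temperature | Measure: Ratio B score | Medium: Assay buffer for compound exposure, DMSO matched across wells | Compound dosing: Single-concentration screen | Probe or stimulus: K+/Tl+ depolarizing stimulus | Measured by: Kinetic FluxOR fluorescence, 10 s baseline plus 110 s post-stimulus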
# Kir21 block: Kir2.1 (mouse) channel inhibition. HEK293-Kir2.1, FluxOR thallium flux fluorescence; hits give low values. P35561. 0.85% of 310,000 active. B-score at 10 µM. AID 1672;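 active = fluorescence ratio B-score at or below minus 3 SD of library scores, with starting-brightness B-score within 2 SD, cut at about -4.2 in these data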;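 note: channel flux triggered by added potassium and thallium sulfate stimulus; B-score of peak minus minimum fluorescence over baseline after thallium stimulus; more negative B-score means stronger Kir2.1 block with less thallium influx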
# hERG rescue: shields human hERG channel from block by proarrhythmic agents. CHO-hERG, FluxOR thallium flux, dofetilide IC70 present. activation (rescue from dofetilide block), less the hit threshold, % at 10 µM. 0.51% of 310,000 active;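 active = activation above the mean of controls blocked by dofetilide plus 5 SD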;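 note: thallium influx through hERG after potassium depolarization seen as dye fluorescence rise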
# KCNK3 block: human KCNK3 channel inhibition, primary screen | B-score at 10 µM | 0.84% of 340,000 active | O14649 | CHO-KCNK3 thallium flux, FluxOR fluorescence; hits give low values;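 active = B-score under library mean minus 4 SD, starting fluorescence ratio at most library mean plus 5 SD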;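 note: more negative B-score means stronger inhibition of thallium flux through KCNK3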
# Target sequence (O14649 whole entry, looked up): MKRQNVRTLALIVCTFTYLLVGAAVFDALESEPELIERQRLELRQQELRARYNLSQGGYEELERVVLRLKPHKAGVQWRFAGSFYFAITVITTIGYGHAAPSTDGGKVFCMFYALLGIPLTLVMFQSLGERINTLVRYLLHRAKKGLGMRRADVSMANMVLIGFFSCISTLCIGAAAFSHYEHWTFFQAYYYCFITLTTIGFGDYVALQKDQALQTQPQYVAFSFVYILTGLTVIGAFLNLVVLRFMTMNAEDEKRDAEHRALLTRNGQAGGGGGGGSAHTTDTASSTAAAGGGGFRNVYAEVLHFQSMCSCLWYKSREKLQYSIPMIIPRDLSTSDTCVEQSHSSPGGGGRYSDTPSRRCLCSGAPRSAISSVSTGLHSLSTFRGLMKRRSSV
# * marks the source's active call; other numbers are inactive results; i = inactive; · = no result given.
SMILES,KCNQ1 inh,KCNK9 inh,KCNQ1 pot,Kir21 block,hERG rescue,KCNK3 block
O=c1c2ccccc2n(CC(O)CN2CCCCC2)c2ccccc12 (centres undefined),i,-8.1*,i,0.07,-5,i
Cn1nc(C(C)(C)C)c([N+](=O)[O-])c1C(=O)Nc1ccccc1,i,i,i,-0.05,-10,i
CCCCN(C(=O)C1CCCC1)c1c(N)n(CCC)c(=O)[nH]c1=O,·,·,·,·,·,i
OCCN1CCN(CCCN2c3ccccc3Sc3ccc(Cl)cc32)CC1,i,i,i,-5.6*,-15,i
O=C(NC(=S)N1CCCc2ccccc21)c1ccc(Br)cc1,i,i,16*,-1.6,43*,i
C=CCn1c2ccccc2c(=O)c2cc(C#Cc3ccsc3)ccc21,i,i,i,0.7,8.9*,·
CCOc1c(Br)cc(CNC2CCCCCCC2)cc1OC,i,i,i,-4.3*,-12,i
CCn1c(=O)n(CC)c2cc(S(=O)(=O)N3CCc4ccccc43)ccc21,i,i,i,-4.3*,-17,i
O=C(COC(=O)CCc1c[nH]c2ccccc12)NCc1ccc2c(c1)OCO2,i,i,i,0.19,-2,i
Cc1ccc(NC(=O)C2CCN(C(=O)c3ccco3)CC2)cc1C,i,i,i,-0.32,-8,i
Cc1cccc(OCC(O)Cn2c(=N)n(CCN3CCCCC3)c3ccccc32)c1 (centres undefined),i,i,i,-4.2*,-22,i
Nc1cc(C(=O)OCC(=O)NCCNC(=O)COC(=O)c2ccc(Cl)c(N)c2)ccc1Cl,i,i,i,0.98,-14,i
COc1ccc(C(=O)Nc2ccc(CN3CCOCC3)cc2)cc1Br,i,i,i,-5.3*,-5,i
O=C(/C=C/c1ccc(O)cc1)c1ccccc1,i,i,i,0.83,-18,i
CCn1c(CNc2ccc(Cl)cc2)nnc1SCC(=O)OC1CCCCC1,i,i,i,-6.6*,-5,i
O=C(NCc1ccc(F)cc1)c1cc2sccc2n1Cc1ccc(F)cc1,i,-10*,i,1.2,-9,·
Cc1ccc(C(=O)Nc2ncc([N+](=O)[O-])s2)cc1,6*,i,i,0.97,-2,i
O=C1CSC(c2cccnc2)N1Cc1ccc(Cl)cc1Cl (centres undefined),i,i,i,-4.4*,-3,i
Cc1ccc(NC(=S)NCCc2ccccc2)c(C)c1,i,i,i,-5.1*,-7,i
C=CCn1c(SCC(=O)Nc2ccccc2C)nc2sc(C)c(C)c2c1=O,i,i,i,0.24,-1,i
CCN(C(=O)COC(=O)CCC1CCCC1)c1c(N)n(Cc2ccccc2)c(=O)[nH]c1=O,·,·,·,·,·,i
CC(NCCS(=O)(=O)c1ccc(Cl)cc1)c1cccc(Cl)c1 (centres undefined),i,i,i,-13*,-6,i
CCC(=O)Nc1c(C#N)c2nc3ccccc3nc2n1-c1ccc(C)cc1,·,·,·,·,·,i
COCCC(=O)N1CCC(Oc2ccc(C(=O)N3C[C@H]4CC[C@H]3C4)cc2)CC1,i,i,i,-0.35,-11,i
CCN(CC)S(=O)(=O)c1cccc(C(=O)N[C@H](C(=O)NNC(=O)c2ccccc2)C(C)C)c1,i,i,33*,2.3,7.9*,i
SMILES,KCNQ1 inh,KCNK9 inh,KCNQ1 pot,Kir21 block,hERG rescue,KCNK3 block
Cc1cc2nc(-c3ccc(SCc4ccc(C(=O)O)cc4)nc3)[nH]c2cc1C,i,i,i,-1.5,-9,i
COc1ccc(C(C)=O)cc1CSc1nc2ccccc2c(=O)n1-c1ccccc1,i,i,i,0,-7,i
Clc1cccc(-c2ccc(-c3nc4ccccn4c3NCc3ccccc3)cc2)c1,·,·,·,·,·,-9.6*
CCC/C=C(\CCC)C(NC(=O)OCC(C)C)c1ccc(C(=O)OC)cc1 (centres undefined),9*,i,i,1.1,-8,i
Cc1ccc(S(=O)(=O)c2c(N)n(NC(=O)c3ccco3)c3nc4ccccc4nc23)cc1,i,i,i,-0.96,-4,i
NS(=O)(=O)c1ccc(NC(=S)NCc2cccs2)cc1,i,i,i,-0.59,6.6*,i
CCOC(=O)c1cc2c(=Cc3ccc(N(C)C)cc3)c3ccccc3n2[n+]1C,·,·,·,·,·,-11*
Cc1ccc(C(=O)NNC(=S)Nc2cccc(Cl)c2Cl)cc1[N+](=O)[O-],9*,i,i,-1.7,-10,i
NC(=S)Nc1nc2ccccc2s1,i,i,8*,-0.87,-3,i
O=S(=O)(c1ccc(Cl)cc1)N1CCN=C1SCc1cccnc1,i,i,i,2.6,-10,i
CCN(CC)c1ccc2cc(S(=O)(=O)c3ccc(Cl)cc3)c(=O)oc2c1,10*,i,i,-1.6,-8,i
COc1ccc(NC(=S)N/N=C/c2cccn2Cc2ccccc2F)cc1,i,i,i,2.5,-6,i
CC1=C(CC(=O)c2ccc(Cl)cc2)C(=O)c2ccccc2C1=O,i,-6.7*,i,0.59,-10,i
Clc1cccc(-c2nc(-c3ccc(-c4nn[nH]n4)cc3)no2)c1,·,·,·,·,·,i
CN(C)CCN(C)Cc1ccccc1Sc1cccc2ccccc12,i,i,i,-7.1*,-17,i
COc1cccc(C(=O)NCC(=O)N/N=C/c2ccc3c(c2)OCO3)c1,i,i,i,-0.82,-10,i
Cc1ccc(CN2CCC(C(=O)Nc3ccc(Oc4cccnc4)cc3)CC2)cc1,i,i,i,-4.8*,-9,i
Cc1cc(OCC(=O)C(C)(C)C)c2c(-c3ccccc3)cc(=O)oc2c1,i,i,i,-0.2,-13,i
c1ccc(CCCCc2ccccn2)cc1,·,·,·,·,·,i
O=C1/C(=C/Nc2ccc3c(c2)OCO3)CCc2ccccc21,6*,i,i,0.12,-13,i
